Among the data in ChEMBL document CHEMBL1158785, “Polyoxygenated steroids from the gorgonian Isis hippuris” (J Nat Prod, 2005) are IC50 values, retold here.

SMILES strings stand for the structures. Values after ≈ are worked out from the molar mass of the structure shown.

One assay concerns HepG2. Put plainly: Cytotoxicity against human HepG2 cells after 3 days by MTT assay. The assay is classed as functional, cell-based. To be noted: HepG2, 72 h. Put shortly: (§1)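 Freshly trypsinized cells seeded at 5000-10 000 per well, compounds added from DMSO-diluted stock; 3 days culture. Attached cells then given MTT (0.5 mg/mL, 1 h), formazan dissolved in DMSO, absorbance read at 550 nm. IC50 taken as concentration reducing cell growth by 50%.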
(In general: Tetrazolium assays rely on reduction of a dye to a coloured formazan, in cell work by metabolically active cells.)

Assay [1] can be described thus: Cytotoxicity against human Hep3B cells after 3 days by MTT assay. It counts as functional, cell-based, Hep 3B2. To be noted: 72 h. Put shortly:
as §1

In a further assay the test system is MCF7. Put plainly: Cytotoxicity against human MCF7 cells after 3 days by MTT assay. To be noted: MCF7, 72 h. The assay is classed as functional, cell-based. Put shortly:
as §1

The subject of another assay is MDA-MB-231. Put plainly: Cytotoxicity against human MDA-MB-231 cells after 3 days by MTT assay. The assay is classed as functional, cell-based. The settings on record: MDA-MB-231, 72 h. Put shortly:
as §1

A word on the IC50: it is the concentration that inhibits the measured activity by half. A high value points to a need for much substance. On to `C[C@H]1C[C@]2(O[C@H]3C[C@H]4[C@@H]5CC[C@H]6C[C@H](O)[C@H](O)C[C@]6(C)[C@H]5[C@@H](O)C[C@]4(C)[C@H]3[C@@]2(C)O)OC1(C)C`, for which the IC50 was 0.62 µg/mL (≈ 1.3 µM) in the assay on HepG2, 0.77 µg/mL (≈ 1.61 µM) in assay [1], 0.59 µg/mL (≈ 1.23 µM) in the assay with MCF7 and 0.75 µg/mL (≈ 1.57 µM) in the assay with MDA-MB-231.
For `CC(=O)O[C@H]1C[C@@H]2CC[C@@H]3[C@H]([C@@H]4C[C@]56[C@H](O4)O[C@]4(C)[C@H]5[C@H](C[C@@H]36)O[C@]43C[C@H](C)C(C)(C)O3)[C@@]2(C)C[C@H]1OC(C)=O`, the IC50 in the assay on HepG2, with MCF7 and in the assay with MDA-MB-231 was more than 20 µg/mL throughout.
For the compound `CC(=O)O[C@H]1C[C@@H]2CC[C@@H]3[C@H]([C@@H](O)C[C@]45C(=O)O[C@]6(C)[C@H]4[C@H](C[C@@H]35)O[C@]63C[C@H](C)C(C)(C)O3)[C@@]2(C)C[C@H]1OC(C)=O`, the IC50 in the assay on HepG2 is more than 20 µg/mL; with MCF7 it was 19.6 µg/mL (≈ 34.1 µM); with MDA-MB-231, more than 20 µg/mL.
As for `CC(=O)O[C@@H]1CC[C@@]2(C)[C@@H](CC[C@@H]3[C@@H]2[C@@H](O)C[C@]24C(=O)O[C@]5(C)[C@H]2[C@H](C[C@@H]34)O[C@]52C[C@H](C)C(C)(C)O2)C1`, the IC50 in the assay with HepG2, in the assay with MCF7 and in the assay on MDA-MB-231 was more than 20 µg/mL throughout.
Regarding `CC(=O)O[C@@H]1C[C@@]2(C)[C@@H](CC[C@@H]3[C@@H]2[C@@H](O)C[C@@]2(C)[C@H]3C[C@@H]3O[C@@]4(C[C@H](C)C(C)(C)O4)[C@](C)(O)[C@@H]32)C[C@@H]1O`, the IC50 was determined as 0.56 µg/mL (≈ 1.08 µM) with HepG2, 0.1 µg/mL (≈ 0.192 µM) in assay [1], 0.53 µg/mL (≈ 1.02 µM) in the assay with MCF7 and 0.41 µg/mL (≈ 0.787 µM) in the assay on MDA-MB-231.
In the same order, the values of `C[C@H]1C[C@]2(O[C@H]3C[C@H]4[C@@H]5CC[C@H]6C[C@H](O)[C@H](O)C[C@]6(C)[C@H]5[C@@H](O)C[C@@]45C(=O)O[C@]2(C)[C@@H]35)OC1(C)C` are more than 30 µg/mL, 23.8 µg/mL (≈ 48.6 µM), more than 30 µg/mL and more than 30 µg/mL.
As for `CC(=O)O[C@@H]1CC[C@@]2(C)[C@@H](CC[C@@H]3[C@@H]2[C@@H](O)C[C@]24[C@H](O)O[C@]5(C)[C@H]2[C@H](C[C@@H]34)O[C@]52C[C@H](C)C(C)(C)O2)C1` [HIPPURISTANOHEMIACETAL], the figures for the IC50 in the assay on HepG2, in the assay with MCF7 and in the assay with MDA-MB-231 were more than 20 µg/mL, 12.7 µg/mL (≈ 24.5 µM) and more than 20 µg/mL, respectively.
Turning to `CC(=O)O[C@@H]1C[C@@]2(C)[C@@H](CC[C@@H]3[C@@H]2[C@@H](O)C[C@@]2(C)[C@H]3C[C@@H]3O[C@]4(C[C@H](C)C(C)(C)O4)[C@](C)(O)[C@@H]32)C[C@@H]1O` [EPIHIPPURIN 1], the IC50 in the assay with HepG2 came out at 4.64 µg/mL (≈ 8.91 µM); in assay [1], 0.68 µg/mL (≈ 1.31 µM); with MCF7, 4.54 µg/mL (≈ 8.72 µM); with MDA-MB-231, 2.64 µg/mL (≈ 5.07 µM).
Consider `CC(=O)O[C@H]1C[C@@H]2CC[C@@H]3[C@H]([C@@H](O)C[C@@]4(C)[C@H]3C[C@@H]3O[C@]5(C[C@H](C)C(C)(C)O5)[C@](C)(O)[C@@H]34)[C@@]2(C)C[C@H]1O`, for which the IC50 in the assay on HepG2 turned out to be 2.06 µg/mL (≈ 3.96 µM); in assay [1], 1.46 µg/mL (≈ 2.8 µM); with MCF7, 2.41 µg/mL (≈ 4.63 µM); with MDA-MB-231, 0.74 µg/mL (≈ 1.42 µM).
As to `CC(=O)O[C@@H]1C[C@@]2(C)[C@@H](CC[C@@H]3[C@@H]2[C@@H](O)C[C@]24C(=O)O[C@]5(C)[C@H]2[C@H](C[C@@H]34)O[C@]52C[C@H](C)C(C)(C)O2)C[C@@H]1O`, the IC50 was 27.6 µg/mL (≈ 51.8 µM) in the assay with HepG2, more than 30 µg/mL in assay [1], more than 30 µg/mL with MCF7 and more than 30 µg/mL in the assay with MDA-MB-231.
`CC(=O)O[C@H]1C[C@@H]2CC[C@@H]3[C@H]([C@@H](O)C[C@]45[C@H](O)O[C@]6(C)[C@H]4[C@H](C[C@@H]35)O[C@]63C[C@H](C)C(C)(C)O3)[C@@]2(C)C[C@H]1OC(C)=O`: the results for the IC50 in the assay with HepG2, in the assay on MCF7 and with MDA-MB-231 were more than 20 µg/mL, 11.4 µg/mL (≈ 19.7 µM) and more than 20 µg/mL, respectively.
In the case of `C[C@H]1C[C@]2(O[C@H]3C[C@H]4[C@@H]5CC[C@H]6C[C@H](O)CC[C@]6(C)[C@H]5[C@@H](O)C[C@@]45C(=O)O[C@]2(C)[C@@H]35)OC1(C)C`, the IC50 in the assay with HepG2, with MCF7 and in the assay with MDA-MB-231 was more than 20 µg/mL in each case.
Turning to `C[C@H]1C[C@]2(O[C@H]3C[C@H]4[C@@H]5CC[C@H]6C[C@H](O)CC[C@]6(C)[C@H]5[C@@H](O)C[C@]4(C)[C@H]3[C@@]2(C)O)OC1(C)C` [EPIHIPPURISTANOL], the IC50 in the assay on HepG2 is 0.08 µg/mL (≈ 0.173 µM); in assay [1], 0.1 µg/mL (≈ 0.216 µM); in the assay with MCF7, 0.2 µg/mL (≈ 0.432 µM); in the assay on MDA-MB-231, 0.13 µg/mL (≈ 0.281 µM).
For the compound `CC(=O)O[C@@H]1CC[C@@]2(C)[C@@H](CC[C@@H]3[C@@H]2[C@@H]2C[C@]45[C@H](O2)O[C@]2(C)[C@H]4[C@H](C[C@@H]35)O[C@]23C[C@H](C)C(C)(C)O3)C1`, the IC50 in the assay on HepG2, in the assay with MCF7 and with MDA-MB-231 was more than 20 µg/mL each time.
`CC(=O)O[C@H]1C[C@@H]2CC[C@@H]3[C@H]([C@@H](O)C[C@@]4(C)[C@H]3C[C@@H]3O[C@@]5(C[C@H](C)C(C)(C)O5)[C@](C)(O)[C@@H]34)[C@@]2(C)C[C@H]1O`: the IC50 in the assay with HepG2 came to 0.72 µg/mL (≈ 1.38 µM); in assay [1], 0.46 µg/mL (≈ 0.883 µM); in the assay on MCF7, 1.07 µg/mL (≈ 2.05 µM); with MDA-MB-231, 0.21 µg/mL (≈ 0.403 µM).
